Hits are enriched below; roughly 1.9% of the tested compounds scored in any of these assays.
TAG inh = reduces triacylglycerol accumulation in H9c2 cells | Nile Red lipid (TAG) fluorescence; cells loaded with 200 µM oleic acid | inhibition, % at 12.5 µM | actives 0.66% (n = 230,000) | AID 651582;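 active means pattern-corrected inhibition of lipid staining of at least 50% with the nuclear-stain viability signal not falling by more than 50%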;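 further: 0% = DMSO wells and 100% = triacsin C control wells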
APJ agonist = APJ receptor agonism. CHO-K1 APJ PathHunter beta-arrestin, luminescence; 0% DMSO wells, 100% apelin. actives 0.11% (n = 330,000). P35414. activation, % at 20 µM;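 active means activation more than six SD over the plate average, tested at 20 µM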;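 further: 0% = DMSO alone and 100% = apelin-13 at 10 nM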
Target sequence (P35414 whole entry, looked up): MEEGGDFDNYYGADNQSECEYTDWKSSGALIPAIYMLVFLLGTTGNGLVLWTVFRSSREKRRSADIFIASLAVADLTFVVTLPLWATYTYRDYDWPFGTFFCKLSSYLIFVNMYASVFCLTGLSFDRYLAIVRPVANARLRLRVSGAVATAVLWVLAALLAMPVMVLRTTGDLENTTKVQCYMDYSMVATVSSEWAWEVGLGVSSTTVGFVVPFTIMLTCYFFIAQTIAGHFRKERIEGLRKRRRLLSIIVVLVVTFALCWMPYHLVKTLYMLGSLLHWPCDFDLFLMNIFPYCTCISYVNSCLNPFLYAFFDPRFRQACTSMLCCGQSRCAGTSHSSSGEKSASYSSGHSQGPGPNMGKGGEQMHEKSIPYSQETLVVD
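Assay system: CHO-K1 cells stably expressing ProLink-tagged human APJ and arrestin–beta-gal acceptor. Compound dosing: 20 µM single point, 1% DMSO. Times: 16-18 h seeding, 90 min dark compound exposure, 60 min detection. Detection: beta-gal luminescence. Evaluation: APJ–arrestin association signal. Controls: negative DMSO alone, positive Apelin-13 at 10 nM.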
CCR6 antag = blocks CCL20-driven beta-arrestin recruitment at human CCR6; actives 0.49% (n = 340,000); inhibition, % at 20 µM; AID 493098; CHO-K1 CCR6 PathHunter beta-arrestin, luminescence, CCL20-stimulated; P51684;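 active means compounds whose inhibition of the agonist-driven luminescence signal at 20 µM reaches about 50%, limit read from the data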;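 further: cells stimulated with CCL20 at 14 nM final; plate controls were DMSO with CCL20 for no effect and DMSO without agonist for full effect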
CXCR6 block = inhibitors of human CXCR6 receptor; O00574; CHO-K1 PathHunter CXCR6 beta-arrestin, luminescence; inhibition, % at 20 µM; actives 0.36% (n = 360,000); in the data active means inhibition above about 34%, passing the limit was not always enough;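 further: antagonist mode with CXCL16 agonist at 10 nM final; 0% = 10 nM CXCL16 with DMSO and 100% = unstimulated wells without agonist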
APJ antagonist = APJ receptor antagonism; inhibition, % at 20 µM; actives 0.32% (n = 330,000); CHO-K1 APJ beta-arrestin complementation, luminescence;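 active means inhibition above about 40% at 20 µM, limit read from the data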;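 further: cells challenged with 10 nM apelin-13 agonist together with compound; plate controls were apelin-13 plus DMSO wells for no effect and DMSO wells lacking apelin-13 for full effect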
EBI2 antag = antagonists of human EBI2 receptor; P32249; EBI2 beta-arrestin recruitment, luminescence, 7a,25-OHC stimulated; inhibition, % at 5 µM; actives 0.81% (n = 360,000); AID 651636; in the data active means inhibition above about 38%;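 further: enzyme fragment complementation signal reports receptor beta-arrestin coupling in cells; 0% = agonist plus DMSO wells and 100% = wells without agonist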
APJ antag conf = APJ receptor antagonism confirmation | shares compounds with APJ antagonist | APJ beta-arrestin recruitment, luminescence, antagonist mode | inhibition, % at 20 µM | actives 66% (n = 950) | AID 2766; in the data active means inhibition above about 50%
The depositor's hits bear a star.

Results for Cc1ccc(-c2nc3ncccn3c2Nc2ccccc2C)o1 ?
APJ agonist: -3.1; CCR6 antag: 3.4; CXCR6 block: 1.3; APJ antagonist: 2.5; EBI2 antag: -0.1

How did CC(C)c1cc(C(=O)NCc2ccc(F)cc2)c(N)s1 do in these assays?
EBI2 antag: -2.6

What do the screens show for `Cc1[nH]n(C(N)=S)c(=O)c1N=Nc1ccc(S(=O)(=O)N2CCCC2)cc1`?
TAG inh: -13.7; APJ agonist: -13.4; CCR6 antag: 46.8; CXCR6 block: 28.4; APJ antagonist: 57.2*; EBI2 antag: 4.2; APJ antag conf: 80.1*

What do the screens show for `CCOC(=O)[C@]12CCC=C1N(Cc1ccco1)C(=O)[C@H](CC(=O)N1CCOCC1)C2`?
CXCR6 block: -2.1; EBI2 antag: -10.9

Results for NC(=O)c1sc2nc3c(c(-c4ccc(Cl)cc4)c2c1N)CCCC3 ?
TAG inh: 17.0; APJ agonist: -9.5; CCR6 antag: 13.7; CXCR6 block: 3.5; APJ antagonist: 51.9*; EBI2 antag: 24.7; APJ antag conf: 18.2

What do the screens show for `O=C(COC(=O)c1cc2ccccc2oc1=O)c1cccc([N+](=O)[O-])c1`?
APJ agonist: -6.3; CCR6 antag: 51.7*; CXCR6 block: 28.7; APJ antagonist: 48.1*; EBI2 antag: 11.7; APJ antag conf: 82.9*

How did Cc1ccc(C(=O)C2CC2)cc1C do in these assays?
TAG inh: -29.6; CCR6 antag: 9.6; CXCR6 block: 3.9; EBI2 antag: -6.3

What do the screens show for `O=C(/C=C/c1ccccc1)NC1CC2CCC1C2` (centres undefined)?
TAG inh: 5.7; APJ agonist: -2.6; CCR6 antag: 14.5; CXCR6 block: -3.4; APJ antagonist: -1.8; EBI2 antag: 27.1

What do the screens show for `Oc1[nH]c2c(Cl)cc(Cl)cc2c1N=NC(=S)NCC1CCCO1` (centres undefined)?
APJ agonist: -1.3; CCR6 antag: 58.0*; CXCR6 block: 36.5; APJ antagonist: 40.2*; EBI2 antag: 29.1; APJ antag conf: 64.5*

Results for O=C1N=C(N2CCCCC2)S/C1=C\c1ccncc1 ?
TAG inh: 8.8; APJ agonist: 1.1; CCR6 antag: 2.5; CXCR6 block: -1.8; APJ antagonist: 0.7; EBI2 antag: 1.7

What do the screens show for `O=C(CC[C@H]1O[C@@H](n2ccc(=O)[nH]c2=O)[C@H](O)[C@@H]1O)N[C@H](Cc1ccccc1)C(=O)NCc1cccs1`?
CXCR6 block: -1.0; EBI2 antag: 1.3

How did CCOc1c(C(N)=O)c(-c2ccccc2)c2c(=O)[nH]c3ccccc3n12 do in these assays?
TAG inh: 1.9; APJ agonist: -7.7; CCR6 antag: 16.5; CXCR6 block: 35.3; APJ antagonist: 60.4*; EBI2 antag: 19.7; APJ antag conf: 60.2*

Results for CC1(C)Cc2nc3sc4c(=O)n(Cc5ccccc5)cnc4c3cc2CS1 ?
APJ agonist: -1.1; CCR6 antag: 11.8; CXCR6 block: 2.3; APJ antagonist: 59.0*; EBI2 antag: 11.7; APJ antag conf: 20.2

Results for O=C(CCC(=O)OCC(=O)c1cccc([N+](=O)[O-])c1)NC1CCCCC1 ?
TAG inh: 1.7; APJ agonist: -15.3; CCR6 antag: 58.2*; CXCR6 block: 23.7; APJ antagonist: 42.5*; EBI2 antag: 4.6; APJ antag conf: 99.4*

Results for C[C@H]1CN([C@@H](C)CO)C(=O)CCCn2nncc2CO[C@@H]1CN(C)S(=O)(=O)c1ccc(-n2cccn2)cc1 ?
TAG inh: 1.1; CXCR6 block: 1.8; EBI2 antag: -10.1

Results for c1ccc(-c2nc(N3CCCCCC3)c3ccccc3n2)nc1 ?
TAG inh: -0.3; APJ agonist: -7.8; CCR6 antag: 40.2; CXCR6 block: 13.2; APJ antagonist: 49.0*; EBI2 antag: -4.1; APJ antag conf: 62.1*

How did Cc1ccc(C(=O)NC(Cc2cccc(F)c2)C(=O)O)cc1 (centres undefined) do in these assays?
TAG inh: 12.2; CCR6 antag: 24.9; CXCR6 block: 0.4; EBI2 antag: -5.5

How did OC(COc1ccc(Cl)cc1)CN1CCN(c2ccccc2)CC1 (centres undefined) do in these assays?
APJ agonist: -4.1; CCR6 antag: -4.4; CXCR6 block: 1.2; APJ antagonist: -9.3; EBI2 antag: 35.8

How did O=C(CN1CCCCC1)NC(=O)NC1CCCC1 do in these assays?
APJ agonist: -0.4; CCR6 antag: -7.5; CXCR6 block: 6.6; APJ antagonist: -3.9; EBI2 antag: -6.0

What do the screens show for `O=C(NCc1ccc(F)cc1F)[C@@H]1CCCN1C(=O)[C@@H]1CCCN1C(=O)c1cccs1`?
CXCR6 block: -5.5; EBI2 antag: -10.9

How did O=C(Cc1ccc(F)cc1)OCC(=O)c1cc2ccccc2o1 do in these assays?
APJ agonist: -12.2; CCR6 antag: 88.6*; CXCR6 block: 10.9; APJ antagonist: 76.8*; EBI2 antag: -5.0; APJ antag conf: 89.9*

Results for Oc1ccc(N=Nc2ccccc2C(F)(F)F)c2cccnc12 ?
APJ agonist: -11.2; CCR6 antag: 57.8*; CXCR6 block: 21.8; APJ antagonist: 48.5*; EBI2 antag: 14.7; APJ antag conf: 103.3*

Results for CC(C)CNc1nnnc2c1sc1nc(N3CCOCC3)c3c(c12)CCCC3 ?
TAG inh: 21.9; APJ agonist: 0.5; CCR6 antag: 17.4; CXCR6 block: 17.4; APJ antagonist: 15.0; EBI2 antag: 22.5

What do the screens show for `O=C(CNC(=O)c1ccc(Br)o1)OCC(=O)c1cccc([N+](=O)[O-])c1`?
TAG inh: -6.6; APJ agonist: -9.9; CCR6 antag: 83.2*; CXCR6 block: 32.7; APJ antagonist: 62.5*; EBI2 antag: 18.7; APJ antag conf: 62.0*

How did CN1C(=O)/C(=C2/C=Cc3ccccc3N2CCCS(=O)(=O)O)SC1=S do in these assays?
TAG inh: -6.1; APJ agonist: -8.5; CCR6 antag: 58.0*; CXCR6 block: 37.5; APJ antagonist: 47.1*; EBI2 antag: -0.3; APJ antag conf: 95.9*

What do the screens show for `C=CCN1C(=O)/C(=C/C=C2/N(CC)c3ccc(S(=O)(=O)N(C)C)cc3N2CC)SC1=S`?
TAG inh: -31.3; APJ agonist: -6.7; CCR6 antag: 63.6*; CXCR6 block: 37.3; APJ antagonist: 52.0*; EBI2 antag: 24.6; APJ antag conf: 106.5*

How did Cc1ccc(C(=O)Sc2cccccc2=O)cc1 do in these assays?
APJ agonist: -8.6; CCR6 antag: 92.2*; CXCR6 block: 83.5*; APJ antagonist: 85.1*; EBI2 antag: 66.8*; APJ antag conf: 102.0*

What do the screens show for `COc1ccccc1N1CCN(C(=O)c2cc(C)on2)CC1`?
APJ agonist: -1.6; CCR6 antag: -8.9; CXCR6 block: -3.1; APJ antagonist: -7.4; EBI2 antag: -16.7
